The results in this text go back to the RNAGym collection of RNA variant scans (doi:10.1126/science.aae0568).

Fewer inactive variants are shown than the library holds. Some results are limits rather than exact numbers.

To fix the notation:
B1: tRNA (parent)
chain: GUUCCGUUGGCGUAAUGGUAACGCGUCUCCCUCCUAAGGAGAAGACUGCGGGUUCGAGUCCCGUACGGAACG

In this data set the parent is B1. Put plainly: yeast fitness relative to wild type (ratio to wild type); higher = fitter; tRNA-Arg(CCU), competitive growth, 37 C, YPD. In a few lines: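 Start and end populations of a pooled competition were compared by 100-nucleotide paired-end sequencing of gene amplicons. The Saccharomyces cerevisiae strains carried tRNA-Arg(CCU) gene variants at the native genomic locus, synthesised with a 3% per-site mutation rate at 69 sites, and competed in YPD at 37°C for 24 hours in six parallel replicates. Darwinian fitness relative to wild type was based on the change in genotype frequencies. Genotypes required ≥ 100 starting reads, and estimates < 0.5 were set to 0.5.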
As to C11U A43U C62A, the yeast fitness was determined as 0.605.

For A43U C66U, the yeast fitness stood at 0.829. Turning to U7C A15C A40G A57G, the yeast fitness is 0.649. The figure for C11U G48A A65C is 0.663; for A36C U59A it is 0.569. On to C30G C31U A57G U59A, for which the yeast fitness was at most 0.5. The figure for C5G C60G is 0.581; for C24G C30A G44C U47C U59A it is at most 0.5; for G9A A40C C66U it is 0.719. As to C27U A43C U59A, the yeast fitness is 0.645.

As for A15U C24G C62U A69U, the yeast fitness is at most 0.5. The figure for C34U A43U A45U is 0.534.

Regarding U8A G44A, the yeast fitness was 0.644. The figure for C5G G38C G68A is at most 0.5. The figure for A15G C27U C29U A37C C60U A69C is at most 0.5; for C22U A57U C66U it is 0.553.

As to C5U C24G A40C A69C, the yeast fitness stood at 0.522. As to G6A U7A U26C C34G G63A, the yeast fitness is at most 0.5. Next, U13A A15C C33G C49U U64A: at most 0.5. Next, A15G A45U G48A G56A: 0.717. With C11U C34G A40C A43G G51C, the yeast fitness is at most 0.5. The figure for A15G C29G C34G U64C is at most 0.5; for C60U it is 0.779; for G9C U13G U28C G41C A43C A45U U47C C49G U53G A69C it is at most 0.5. The figure for C5U U13A C29G C31G is at most 0.5; for G9C C30G G68C it is at most 0.5; for A14G A21G U53C A57C A69U it is at most 0.5. On to A21U A36U, for which the yeast fitness was 0.592. Regarding C31U C61A A69C, the yeast fitness is 0.597. The figure for U16C C34A G39C G52A G58A is at most 0.5; for U3G G18A C60G it is 0.538. As for G18A G58A, the yeast fitness came out at 0.765. The figure for A14C C22A G67C is at most 0.5. The figure for A15U G23C C33A G67C is at most 0.5; for U8A C30U G58C it is at most 0.5. Next, A15C U47G: 0.663. Turning to A15C G17C A45U, the yeast fitness is at most 0.5. Next, U13C A14G C31U: 0.824. Next, A36C G58C C62U: at most 0.5; C29G C33U U47A G58A: at most 0.5. On to U13A G17C C31A, for which the yeast fitness came out at 0.623.

U2G A69C: the yeast fitness worked out at 0.93. The figure for G58C G68U is 0.75. Regarding A14G A42U C55U U59C G63A A65C, the yeast fitness was at most 0.5. The figure for C11U A21U C22U is 0.673; for U3C U8A U13C it is at most 0.5; for G10A G25A U47C it is at most 0.5. On to C29U A45U U54A, for which the yeast fitness is at most 0.5. Next, U28G G38A A40G G56A C62U: at most 0.5. Next, C4U C27U U32C: 0.615.

As for C5G C27G G44C U59A, the yeast fitness was at most 0.5. The figure for U2C G10C A45C is at most 0.5. For the variant U19C C22A U32A A37U A45C, the yeast fitness amounted to 0.505.

Consider G25A U26A C31U G38A A42G A43U G48C G68C, for which the yeast fitness is at most 0.5.

Consider A15C A36U G58A G67A, for which the yeast fitness is at most 0.5. Next, C4G A15G G23A C34G G67U: at most 0.5. The figure for C5U U28C is 0.976; for G6C G12A U47A G51C A65G it is at most 0.5; for U3C C27G G39A C46U G67A it is at most 0.5. In the case of C11A C34G A65U, the yeast fitness was at most 0.5. Consider U3C A21G G44C G63C, for which the yeast fitness is at most 0.5. The figure for G12C A20U A36G C46A U54A A70U is at most 0.5; for A14C C60U C62U U64A it is at most 0.5; for C4A A15G G17A A21C U28A A40U it is at most 0.5. For U2C C27U G41A, the yeast fitness came out at 1.06. Next, C34G A36G C60G: 0.642.

C24A U28C A57U: the yeast fitness is at most 0.5. With C4U A15G G23C A37U U47C A65U, the yeast fitness was at most 0.5. Next, U16C A20U G25C: at most 0.5. As to C22G A45C A65C, the yeast fitness is at most 0.5. A40G U47A C66G: the yeast fitness was found to be 0.705. Next, C4A A36U A37C U47C A70U: 0.55; U16C C46A: 1.02; G25A G38C: 0.775. Next, C29U U35C A65U: at most 0.5. Next, A15G G56C C66G: at most 0.5; U8G G17A C31A: at most 0.5. In the case of U13C A21G C31G, the yeast fitness came to 0.754. Next, C5G C30U A42G: 0.57.

For A14U C24G C46G G52A, the yeast fitness was at most 0.5. Consider U13A C24A C60U, for which the yeast fitness was at most 0.5.

As for U3G A43G A45U, the yeast fitness came out at 0.539.

As for C11U A21C A42C G44A U54A C62U, the yeast fitness was at most 0.5. The figure for C5U C31U G41A is 0.831; for C61G G67C G68A it is 0.611. Next, G18C C49A C61G: 0.694; U3A A15U: 0.695; A14U A43C A65U: at most 0.5. The figure for A14G A37U C61A is at most 0.5. As for G23C A45U G51C, the yeast fitness is at most 0.5. Next, C11A A20G C55U C61A: at most 0.5; C4A U26A C34G G38A G68C: at most 0.5; C4G G48C G67C: 0.542.

On to G52C A65G, for which the yeast fitness was 0.613. The figure for U7A C22A G52A G58A is at most 0.5; for U13A U54C C62U G68C it is at most 0.5; for G10C C11U C29G A42U it is at most 0.5. Regarding U53A G56C C60A A70G, the yeast fitness was 0.58.

Consider C4G C11A U35A C49G, for which the yeast fitness was 0.526.

Regarding C24U C34U A57U C60U, the yeast fitness was at most 0.5.

C30U A40C: the yeast fitness was found to be 0.792. Next, C5U C11A U28G G44C: at most 0.5; U7A G39A C49A: at most 0.5. The figure for U8C C27G A57C is 0.586; for C49G C66G G67C it is 0.569. On to C11U U26G G56A, for which the yeast fitness is at most 0.5.

Take U13A A21U G58C G68C: the yeast fitness was 0.857. Next, G12A A45G U47C U59A: at most 0.5; U16C A21G A70C: 0.725. A14C G18A: the yeast fitness was 0.59. Next, C61A A70U: 0.673; C4U C49U C55A: at most 0.5; G18A C30U C55G G68A: at most 0.5. As to G25C U32G A65G, the yeast fitness was at most 0.5. Next, G9C G39A G68C A69C: at most 0.5. A21G C61A: the yeast fitness came to 0.645. As for A14U G50C A57G, the yeast fitness is at most 0.5. For the variant A21U C29G C31G A43U C60U, the yeast fitness stood at 0.586. Next, U28A C34G C49G: at most 0.5. On to G6A G41A G51C, for which the yeast fitness was at most 0.5. Next, U26G G67A: 0.81; A36G G41C: 0.955. Next, A15U C31U: 0.707. Next, G6A C30G C60G G68A: at most 0.5; C5G C11U C60G: at most 0.5. For the variant C11A A21C G39C, the yeast fitness is at most 0.5. The figure for A21G A42U C66U is 0.56; for G9A A15G U16A G23C A69C it is at most 0.5. The figure for G9A C60G G67A is at most 0.5. Regarding A15C C34U C55A, the yeast fitness is at most 0.5.

In the case of C24A C29G C33G, the yeast fitness was 0.619. The figure for C34G G48A is 0.662. As for C5U A15U C29U C31U C34U U64C, the yeast fitness is at most 0.5. The figure for C11A A21U C27A U35G is at most 0.5. Next, U2G C11U A45C U53G A69U: 0.544. The figure for C5U A15C C34G A40U A43C C49G G50A C60U is 0.583; for U2G C5A U19A C30G C55U G68C it is at most 0.5.

As for C55U G58C, the yeast fitness was 0.842.

As to C5A A14G C60G, the yeast fitness was at most 0.5. The figure for U2C A70U is 1.06. Next, A21C C27U C49U: 0.679; A20U G51A U53G C60G: at most 0.5. The figure for U28A A42C C49G C62U is 0.585. On to C5U G10A G68C, for which the yeast fitness was at most 0.5. The figure for C11A A42G A43U C46U C62U is 0.582.

Take U7G C11U C60A: the yeast fitness is at most 0.5. Take C11A U19A U47C C55A C61U: the yeast fitness is at most 0.5. The figure for C30U A45G is 0.781; for A14C A40C it is 0.6; for U8G U32C C34G G68A it is 0.598. Next, G6C U8G U19G C33A A42C G58A: at most 0.5; A36C A37C A57C: at most 0.5. Next, U2A G44A C46U: 0.621; U19A G41C C55G C66G: at most 0.5; U3C G12A C30U G44A C61U: at most 0.5.

Consider U35C C46U C55G, for which the yeast fitness is 0.507. The figure for G9A A14U C29G C34A G56A is at most 0.5. The figure for C4A C11U U32A G38C U47A is at most 0.5; for C4A C24G U28G C31U it is at most 0.5; for A42U A43G C61A it is 0.723. On to U3C G10C C11G C24G, for which the yeast fitness is at most 0.5. The figure for C31G A40G C46A C55G is 0.578; for C24G G39C C61U it is at most 0.5. Next, G12C U13A G18C U32A G52A: at most 0.5; U2G G9C C60A: at most 0.5; A36G G50C: 0.723. The figure for U28A G44C is 0.813.
